High-throughput results as filed in PubChem.
Sampled rows, rich in hits. Any-hit rate of the full collection: about 3.3%.
SIAE inh – human SIAE inhibitors, primary screen, biochemical, fluorescence polarization, FP-Rh probe, 1536-well HTS | Sialate O-acetylesterase (Homo sapiens), Q9HAT2 | actives 0.69% (n = 370,000) | inhibition, % at 9.66 µM | SIAE FP-Rh probe binding;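 active means inhibition above a cutoff: mean of compounds within the control limits plus 3 SD of those, cut at about 17% in these data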
PRMT1 inh – PRMT1 methyltransferase inhibitors, primary screen, biochemical, fluorescence polarization. Protein arginine N-methyltransferase 1 (Homo sapiens), Q99873. recombinant PRMT1, activity-based probe fluorescence polarization. inhibition, % at 2.79 µM. actives 1.3% (n = 370,000);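 active means inhibition above about 21% made by adding two undisclosed values, limit read from the data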
MBD2 DNA inh – inhibitors of MBD2 binding to methylated DNA, primary screen, biochemical, TR-FRET, DNA-binding domain, human; actives 0.31% (n = 370,000); Methyl-CpG-binding domain protein 2 (Homo sapiens), Q9UBB5; inhibition, % at 4.4 µM; MBD2 binding to methylated oligonucleotide; AID 686964, 2013; in the data active means inhibition above about 13%
LEDGF integ inh – blockers of LEDGF/p75-dependent integrase strand transfer – biochemical, TR-FRET, high throughput, primary screen; inhibition, % at 3.7 µM; actives 0.64% (n = 370,000); HIV-1 integrase (with human LEDGF/p75); TR-FRET IN-LEDGF/p75 DNA integration, Eu/Cy5;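 active means inhibition above the screen-wide mean plus 3 SD, cut at about 13% in these data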;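 further: signal is the Cy5 over europium emission ratio at 671 and 618 nm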
TDP2 absorb – human TDP2 enzyme inhibitors, primary screen, biochemical, epi absorbance, recombinant enzyme | actives 0.34% (n = 370,000) | Tyrosyl-DNA phosphodiesterase 2 (Homo sapiens), O95551 | AID 720702, 2013 | T5PNP hydrolysis, p-nitrophenol absorbance 415 nm | inhibition, % at 12.8 µM;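 active means inhibition above the mean of all tested compounds plus 3 SD, set per campaign, cut at about 25% in these data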
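Test system: Human TDP2 enzyme | Reagent: 5 mM T5PNP | Compound dosing: 12.8 µM single point, 1% DMSO | Incubation: Enzyme reaction with compound for 2 h at 37 °C | Technique: p-Nitrophenol epi absorbance | Read-out: % inhibition relative to enzyme-containing and enzyme-free wells | Benchmarks: High control without enzyme, low control DMSO plus TDP2 | Replicates: Singlicate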
UHRF1 binding – UHRF1 methylated DNA binding inhibitors, primary screen, counter-screen for MBD2 inhibitor project, biochemical, TR-FRET, human UHRF1, single concentration; E3 ubiquitin-protein ligase UHRF1 (Homo sapiens), Q96T88; UHRF1 binding to methylated oligo; inhibition, % at 4.4 µM; actives 0.75% (n = 370,000); in the data active means inhibition above about 21%;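 further: UHRF1 SRA domain binding a hemimethylated CpG hairpin DNA probe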
Large screens that a line does not name were inactive.

COc1cccc(CCNC(=O)CCc2nc(-c3ccccc3F)no2)c1	none
CN1CCN(C(=S)C(=O)Nc2ccccc2)CC1	UHRF1 binding 22
CC(C)n1nnnc1-c1ccc(Cl)cc1	UHRF1 binding 21
Cc1cc(C(=O)OCC(=O)Nc2cccc(S(N)(=O)=O)c2)c2ccccc2n1	UHRF1 binding 22.7
C=CCN(CC#CC(=C)C)Cc1ccccc1	none
COc1ccc(S(=O)(=O)NCC(=O)N2CCN(c3ccccn3)CC2)c(OC)c1	none
O=C(c1nc2ccc(Cl)cn2c1CN1CCCC1)N1CCc2ccccc2C1	PRMT1 inh 24
CCOC(=O)COc1cnc2ccccc2n1	UHRF1 binding 22
COc1ccc(NS(=O)(=O)c2cccs2)c(OC)c1	none
CCOc1cc(C2C(C#N)=C(N)Oc3n[nH]c(CC)c32)ccc1OCCN1CCOCC1 (stereo not given)	UHRF1 binding 22
COc1ccccc1NS(=O)(=O)c1cccc(NC(=O)Nc2ccc(Cl)cc2)c1	UHRF1 binding 26
Fc1ccccc1-c1n[nH]c(=S)n1N=Cc1ccc(-c2ccccc2)cc1	none
Cc1ccc(Cc2c(C(C)(C)C)nc3ccc(Br)cn23)cc1	UHRF1 binding 22.8
Cc1ccc(S(=O)(=O)C2CS(=O)(=O)CC2O)cc1 (stereo not given)	none
CCCCCCCCN1CCS(=O)(=O)N(Cc2ccc(Cl)cc2)C(C(=O)OC)C1 (stereo not given)	none
Cc1ccc(S(=O)(=O)N2CCCCC2)cc1NC(=O)CCc1nc2ccccc2c(=O)[nH]1	PRMT1 inh 21.7
CCOC(=O)C1CCN(C2CC(=O)N(c3cccc(Cl)c3)C2=O)CC1 (stereo not given)	PRMT1 inh 22
O=C(CCN=C1NS(=O)(=O)c2ccccc21)OCC(=O)c1ccccc1	UHRF1 binding 32
Cc1ccc(C(=O)N2CCCCC2)cc1NC1=C(Cl)C(=O)N(Cc2ccccc2)C1=O	none
CCCCN1C(=O)N2CCc3ccccc3C2CS1(=O)=O (stereo not given)	none
Cc1cccc(C(=O)NNC(=O)c2ccc(Br)cc2)c1	UHRF1 binding 21
Cc1cc(C2=NNC(=NC3CC3)SC2)c(C)n1-c1ccccc1	none
CC(C)(C)c1ccc(O)c(/C=N\O)c1	none
CC(C)(C)c1cc(C(c2cccnc2)N2CCN(CCO)CC2)cc(C(C)(C)C)c1O (stereo not given)	PRMT1 inh 22.4
CN(C)CCNc1ncnc2c1sc1nc(N3CCCC3)c3c(c12)CC(C)(C)OC3	UHRF1 binding 23
CCCCCCCCN1C(=O)[C@@H](CC(=O)NCCCOCCCC)C[C@@]2(C(=O)OC)C1=C[C@H](COCc1ccccc1)O[C@@H]2C	none
Cc1ccc(CSc2nnc(-c3cccs3)o2)cc1C	none
Cc1cc(C)n(-c2ccc3nnc(C)n3n2)n1	UHRF1 binding 24
NC(Cc1c[nH]c2ccccc12)C(=O)NCc1ccccc1 (stereo not given)	UHRF1 binding 25
CN(Cc1ccccc1)C(=O)C1CCC(CNS(=O)(=O)c2cccc3cccnc23)CC1 (stereo not given)	UHRF1 binding 32
